This note sets out measurements from article PMC8154199 (JACS Au, 2021).

Series [1] deals with P. falciparum strain Dd2. Put plainly: Growth inhibition assay with highly synchronized P. falciparum, SYBR green. Conditions: Plasmodium falciparum, DD2, 72 h, read-out: IC50 P. falciparum Dd2. The format is cell-based.
Series [2] is described as follows: CID-ESI-MS stability of heme-drug complexes. It counts as binding. Conditions: 4-heme m/z 960.2; AQ-heme m/z 971.3; CQ-heme m/z 935.4. The method, boiled down:
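Hematin was made fresh from hemin in 50% ammonia. Test compound stock was in ACN or water. Hematin and compound were mixed equimolar at 100 μM in CH3CN/H2O (50:50), then diluted to 50 μM in ACN/H2O/HCOOH (50:50:1). Samples were infused at 5 μL·min–1 into an orthogonal ESI-TOF. CID used capillary exit (cone) voltage 120–400 V in 20 V steps, and adduct stability responses were plotted against voltage.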

Series [3] can be described thus: Probe solubility in aqueous ACN by absorbance kinetics. Conditions: aqueous ACN solutions (Figure S16). It counts as physicochemical. Summed up:
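Solubility was assessed in 2% ACN by spectrophotometric absorbance kinetics over decreasing test compound concentrations, starting at 20 μM.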

For series [4], the system named is human fibroblasts hMRC-5. The experiment in a line: Toxicity against human fibroblasts hMRC-5. It counts as cell-based. Conditions: Fibroblast, read-out: IC50 hMRC-5.

Regarding `CCN(CC)CCCC(C)Nc1ccnc2cc(Cl)ccc12` (centres unmarked) [chloroquine, reference compound], in series [1], the IC50 stood at 189 nM. The “residual complex at high fragmentor voltage (ion abundance)” value in series [2] is on record as “did not show a residual covalent adduct”.

In the case of `CN(C)c1ccc2nc3ccc(=[N+](C)C)cc-3sc2c1` [methylene blue, reference compound], the IC50 in series [1] was 7 nM.

Consider `C#Cc1ccc(C(=O)C2=C(C)C(=O)c3ccccc3C2=O)cc1` [probe 7], for which the IC50 in series [1] worked out at 1810 ± 302 nM; in series [4], 20500 nM. Moreover, in series [3], the “solubility sequence, from the less to the most soluble” value was “probe 10 < probe 8 ≈ probe 7 < probe 9”.

Regarding `C#Cc1ccc(CC2=C(C)C(=O)c3ccccc3C2=O)cc1` [probe 11, 2-(4-ethynylbenzyl)-3-methylnaphthalene-1,4-dione], the results for the IC50 in series [1] and in series [4] were 49 ± 15 nM and more than 64000 nM, respectively.
